Measurements gathered from unrelated publications.
Compare with care: the assays were run in different laboratories.
Target: G protein-coupled receptor kinase 4 (GRK4, Homo sapiens, UniProt P32298)

SMILES	read-out	method	concentration	remaining binding
COc1cccc(CNC(=O)c2nc3scc(COCc4ccc(C(=O)O)cc4)c3c(=O)[nH]2)c1	cell-free assay	competition with immobilised ligand	1 µM	72.1%
COc1cnc(Nc2cccc(S(N)(=O)=O)c2)nc1N1CCN(c2ccccc2)C(=O)C1	binding	competition with immobilised ligand	1 µM	100%
O=C1CCc2cc(Nc3cc(OC4CCOCC4)c([N+](=O)[O-])cc3Cl)ccc2N1	cell-free assay	competition with immobilised ligand	1 µM	100%
Cc1cnn2ncc(-c3ccnc(N(C)C)n3)c2c1	binding		1 µM	55%
Cc1cnc(Nc2ccc(C(=O)N3CCC(N4CCCC4)CC3)cc2)nc1-c1cc2ccccc2s1	binding	competition with immobilised ligand	1 µM	41%
CN(c1nccc(-c2cnn3ncccc23)n1)C1CC1	binding		1 µM	72%
CCCOc1ccc([C@@H]2[C@@H](C(=O)O)[C@H](c3ccc4c(c3)OCO4)CN2CC(=O)Nc2c(CC)cccc2CC)cc1	cell-free assay	competition with immobilised ligand	1 µM	100%
c1cncc(-c2cccc(Nc3nccc(NC4CCCCC4)n3)c2)c1	binding	competition with immobilised ligand	10 µM	56%
FC(F)(F)Oc1cccc(-c2cnc3ccc(-c4ccncc4)nn23)c1	cell-free assay	competition with immobilised ligand	5 µM	43%
c1cnn2ncc(-c3ccnc(N4CCC45COC5)n3)c2c1	binding		1 µM	81%
CCN1CCN(Cc2ccc(C(=O)Nc3ccc(C)c(Oc4ccc5c(c4)CC(=O)N5)c3)cc2C(F)(F)F)CC1	binding	competition with immobilised ligand	1 µM	100%
CN(C)c1ncc(F)c(-c2cnn3ncccc23)n1	binding		1 µM	100%
O=C(c1ccc(Nc2nccc(-c3cc4ccccc4s3)n2)cc1)N1CCC(N2CCCC2)CC1	binding	competition with immobilised ligand	1 µM	0.4%
C[C@@]1(Cc2ccc(C#N)cc2)C(=O)N(c2cc(Cl)cc(Cl)c2)c2ncc(C(=O)NC3(c4nc(C5CCC5)no4)CC3)n21	cell-free assay	competition with immobilised ligand	1 µM	100%
O=C(c1ccc(Nc2ncc(Cl)c(-c3ccc(Cl)s3)n2)cc1)N1CCC(N2CCCC2)CC1	binding	competition with immobilised ligand	1 µM	1.1%
CN(C)C(=O)Cn1cc(-c2nc([C@@](C)(c3ccc(-c4cnc(N)nc4)cc3)C3CC3)no2)cn1	cell-free assay	competition with immobilised ligand	1 µM	86%
O=C(NCC1CCOCC1)c1n[nH]cc1NC(=O)c1c(F)cccc1F	binding	competition with immobilised ligand	1 µM	100%
N[C@H]1CCN(c2nccc(-c3cnn4ncccc34)n2)C1	binding		1 µM	75%
C[C@@H](c1ccc(-n2cnc3c(N)ncnc32)cc1)N1CCc2nn(C)c(Cc3ccccc3)c2C1=O	binding	competition with immobilised ligand	0.1 µM	59%
O=C(NCCCC1CCCCC1)c1ccc(CNC(=O)c2cnn(-c3ccccc3)c2C(F)(F)F)cc1	cell-free assay	competition with immobilised ligand	0.1 µM	100%
C[C@H]1CCN(c2nccc(-c3cnn4ncccc34)n2)C1	binding		1 µM	54%
